This passage reports MIC and minimal effective concentration results from ChEMBL document CHEMBL1123801, “Synthesis and antifungal activity of new 1-vinylimidazoles” (1987).

For assay [1], the system named is Aspergillus fumigatus. Put plainly: (§1) Minimum inhibitory concentration against Aspergillus fumigatus. The format is functional. In a few lines: (§2)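 Broth microdilution in Sabouraud's glucose broth. Final inocula 1×10^5 cells/mL for the yeast (C. albicans) and 1×10^5 conidia/mL for the mold (A. fumigatus) and the dermatophyte (T. asteroides). MIC read as the fungistatic end point. Lowest value of duplicated experiments.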

Assay [2] concerns Candida albicans. Nature of the assay: Minimum inhibitory concentration (MIC) against Candida albicans. The format is functional. In a few lines: as §2
Assay [3] can be described thus: (§3) Minimum inhibitory concentration against Trichophyton asteroides. The assay is classed as functional. Particulars: Trichophyton benhamiae. In outline: as §2
The subject of assay [4] is Aspergillus fumigatus. Put plainly: Minimum inhibitory concentration (MIC) against Aspergillus fumigatus. The assay is classed as functional. In outline: as §2
The test system of assay [5] is Candida albicans. Nature of the assay: Minimum inhibitory concentration against Candida albicans IFO 1060. The format is functional. In a few lines: (§4)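 Agar dilution on Sabouraud's glucose agar. Inocula 1×10^6 cells/mL for the yeast strains (C. albicans IFO 1060, 1388) and 1×10^6 conidia/mL for the dermatophytes (T. mentagrophytes IFO 5809, 5810; T. rubrum IFO 5467, 5807). MIC in μg/mL, lowest value of duplicated experiments.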

The subject of assay [6] is Trichophyton rubrum. Put plainly: Minimum inhibitory concentration against Trichophyton rubrum IFO 5807. The assay is classed as functional. In a few lines: as §4
For assay [7], the system named is Trichophyton rubrum. Put plainly: Minimum inhibitory concentration against Trichophyton rubrum IFO 5467. The format is functional. In a few lines: as §4
Assay [8] has as its system Trichophyton benhamiae. The description is as §3. The assay is classed as functional. In a few lines:
as §2

The test system of assay [9] is Candida albicans. Nature of the assay: Minimum inhibitory concentration against Candida albicans IFO 1388. The assay is classed as functional. In outline:
as §4

For assay [10], the system named is Trichophyton benhamiae. Nature of the assay: Minimum inhibitory concentration against Trichophyton mentagrophytes IFO 5810. The format is functional, Arthroderma benhamiae. In outline: as §4
The subject of assay [11] is Trichophyton benhamiae. Put plainly: Minimum inhibitory concentration against Trichophyton mentagrophytes IFO 5809. The format is functional, Arthroderma benhamiae. In a few lines: as §4
The test system of assay [12] is Candida albicans. Nature of the assay: Inhibition of pseudomycelium formation of Candida albicans. The assay is classed as functional. Particulars: read-out: MEC. In outline: (§5)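 C. albicans KE-2 (clinical isolate), final inoculum 1×10^6 yeast cells/mL in EMEM with 20% calf serum. Compounds serially diluted by the microtiter dilution system used for MICs. After incubation, wells Giemsa-stained (5% in phosphate buffer) and examined microscopically. MEC (μg/mL) = lowest concentration preventing typical pseudomycelium formation. Lowest value of duplicated experiments.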

In assay [13] the test system is Candida albicans. Put plainly: Inhibitory effect on pseudomycelium formation of candida albicans. The format is functional. The settings on record: read-out: MEC. In outline:
as §5

The test system of assay [14] is Trichophyton rubrum. Nature of the assay: Minimum inhibitory concentration against Trichophyton rubrum IFO 5467.
The nature of assay [15]: as §1. The format is functional, trichophyton asteroides. The settings on record: Trichophyton benhamiae. In a few lines: as §2
In assay [16] the test system is Trichophyton benhamiae. Nature of the assay: Minimum inhibitory concentration against Trichophyton mentagrophyte IFO 5809. The assay is classed as functional. In outline: as §4
The test system of assay [17] is Trichophyton benhamiae. Nature of the assay: Minimum inhibitory concentration against Trichophyton mentagrophyte IFO 5810. The format is functional. In a few lines: as §4

In brackets after ≈: the same amount, converted by molar mass. A value given as a limit tells only on which side of the number the result lay.

As for `CC(C)(n1ccnc1)n1ccnc1`, the MIC (against Aspergillus fumigatus [1]; against Candida albicans [2]; in assay [3]) was above 100 µg/mL each time.

Take `c1ccc(C(c2ccccc2)(n2ccnc2)n2ccnc2)cc1`: the minimum inhibitory concentration (MIC) against Candida albicans [2] was above 100 µg/mL; in assay [3] it was 0.8 µg/mL (≈ 2.66 µM); in the assay on Aspergillus fumigatus [4], above 100 µg/mL.

With `CC(c1ccc(Cl)cc1)(n1ccnc1)n1ccnc1`, the minimum inhibitory concentration (MIC) (in the assay with Candida albicans [2]; in [3]; against Aspergillus fumigatus [4]) was above 100 µg/mL each time.

On to `C=C(c1ccccc1OCc1ccsc1Cl)n1ccnc1`, for which the MIC against Candida albicans [5] turned out to be 12.5 µg/mL (≈ 39.5 µM); with Trichophyton rubrum [6], 0.8 µg/mL (≈ 2.53 µM); in the assay with Candida albicans [2], 6.2 µg/mL (≈ 19.6 µM); in the assay with Trichophyton rubrum [7], 0.4 µg/mL (≈ 1.26 µM); in the assay with Trichophyton benhamiae [8], 0.1 µg/mL (≈ 0.316 µM); with Candida albicans [9], 12.5 µg/mL (≈ 39.5 µM). The MIC was 0.8 µg/mL (≈ 2.53 µM) in the assay with Trichophyton benhamiae [10], 1.6 µg/mL (≈ 5.05 µM) against Trichophyton benhamiae [11] and 1.6 µg/mL (≈ 5.05 µM) against Aspergillus fumigatus [4]. Also, the minimal effective concentration with Candida albicans [12] was determined as 0.8 µg/mL.

`C/C=C(/c1ccccc1OCc1ccc(Cl)cc1)n1ccnc1`: the MIC in the assay on Candida albicans [5] is 12.5 µg/mL (≈ 38.5 µM); in the assay on Trichophyton rubrum [6], 1.6 µg/mL (≈ 4.93 µM); in the assay on Candida albicans [2], 6.2 µg/mL (≈ 19.1 µM); in the assay with Trichophyton rubrum [7], 0.8 µg/mL (≈ 2.46 µM); in the assay on Trichophyton benhamiae [8], 0.1 µg/mL (≈ 0.308 µM); in the assay on Candida albicans [9], 12.5 µg/mL (≈ 38.5 µM). The minimal inhibitory concentration (MIC) stood at 0.8 µg/mL (≈ 2.46 µM) with Trichophyton benhamiae [10], 1.6 µg/mL (≈ 4.93 µM) in the assay on Trichophyton benhamiae [11] and 3.1 µg/mL (≈ 9.54 µM) in the assay on Aspergillus fumigatus [4].

Turning to `CC(c1ccccc1)(n1ccnc1)n1ccnc1`, the MIC (with Candida albicans [2]; in assay [3]; against Aspergillus fumigatus [4]) was above 100 µg/mL each time.

As to `C=C(c1ccccc1OCCc1ccc(Cl)cc1)n1ccnc1`, in the assay with Candida albicans [13], the minimal effective concentration stood at 1.25 µg/mL. Further, the MIC with Candida albicans [2] stood at 25 µg/mL (≈ 77 µM); against Trichophyton benhamiae [8] it was 0.1 µg/mL (≈ 0.308 µM); against Aspergillus fumigatus [4] it was 0.4 µg/mL (≈ 1.23 µM).

With `C=C(c1cc(Cl)ccc1OCc1ccccc1)n1ccnc1`, the MIC in the assay on Candida albicans [5] stood at 12.5 µg/mL (≈ 40.2 µM); in the assay on Trichophyton rubrum [6] it was 0.8 µg/mL (≈ 2.57 µM); with Candida albicans [2], 6.2 µg/mL (≈ 19.9 µM); in the assay on Trichophyton rubrum [14] it was 1.6 µg/mL (≈ 5.15 µM); with Trichophyton benhamiae [8], 0.1 µg/mL (≈ 0.322 µM); against Candida albicans [9] it was 12.5 µg/mL (≈ 40.2 µM). In addition, the minimum inhibitory concentration (MIC) with Trichophyton benhamiae [10] was found to be 1.6 µg/mL (≈ 5.15 µM); against Trichophyton benhamiae [11], 1.6 µg/mL (≈ 5.15 µM); in the assay with Aspergillus fumigatus [4], 3.1 µg/mL (≈ 9.97 µM).

As to `C=C(c1ccccc1SCc1ccc(Cl)cc1)n1ccnc1`, the minimal inhibitory concentration (MIC) in the assay on Candida albicans [2] was determined as 50 µg/mL (≈ 153 µM); in [3], 0.1 µg/mL (≈ 0.306 µM); with Aspergillus fumigatus [4] it was 0.8 µg/mL (≈ 2.45 µM).

Consider `c1ccc(C(n2ccnc2)n2ccnc2)cc1`, for which the MIC (with Candida albicans [2]; in [3]; against Aspergillus fumigatus [4]) was above 100 µg/mL each time.

`CC(c1cccc(OCc2ccc(Cl)cc2)c1)(n1ccnc1)n1ccnc1`: the MIC (in assay [15]; against Candida albicans [2]; in the assay on Aspergillus fumigatus [4]) was above 100 µg/mL each time.

Take `CC=C(c1ccccc1OCc1ccc(Cl)c(Cl)c1)n1ccnc1`: the minimum inhibitory concentration (MIC) against Candida albicans [5] amounted to 6.3 µg/mL (≈ 17.5 µM); in the assay on Trichophyton rubrum [6], 0.8 µg/mL (≈ 2.23 µM); against Candida albicans [2], 6.2 µg/mL (≈ 17.3 µM); with Trichophyton rubrum [7], 0.8 µg/mL (≈ 2.23 µM); against Trichophyton benhamiae [8], 0.1 µg/mL (≈ 0.278 µM); against Candida albicans [9] it was 12.5 µg/mL (≈ 34.8 µM). Besides, the MIC against Trichophyton benhamiae [10] amounted to 0.8 µg/mL (≈ 2.23 µM); against Trichophyton benhamiae [11], 0.8 µg/mL (≈ 2.23 µM); against Aspergillus fumigatus [4], 0.4 µg/mL (≈ 1.11 µM).

As to `C=C(c1cc(Cl)ccc1OCc1ccc(Cl)cc1)n1ccnc1`, the minimal inhibitory concentration (MIC) came out at 12.5 µg/mL (≈ 36.2 µM) with Candida albicans [5]; 0.8 µg/mL (≈ 2.32 µM) against Trichophyton rubrum [6]; 12.5 µg/mL (≈ 36.2 µM) against Candida albicans [2]; 0.8 µg/mL (≈ 2.32 µM) against Trichophyton rubrum [7]; 0.1 µg/mL (≈ 0.29 µM) in the assay on Trichophyton benhamiae [8]; 12.5 µg/mL (≈ 36.2 µM) with Candida albicans [9]. The minimum inhibitory concentration (MIC) against Trichophyton benhamiae [10] turned out to be 1.6 µg/mL (≈ 4.63 µM); in the assay with Trichophyton benhamiae [11] it was 1.6 µg/mL (≈ 4.63 µM); against Aspergillus fumigatus [4], 3.1 µg/mL (≈ 8.98 µM).

`Clc1ccccc1C(c1ccccc1)(c1ccccc1)n1ccnc1` [CLOTRIMAZOLE]: the MIC in the assay on Candida albicans [5] is 6.3 µg/mL (≈ 18.3 µM); with Trichophyton benhamiae [16], 0.8 µg/mL (≈ 2.32 µM); against Trichophyton rubrum [6], 0.8 µg/mL (≈ 2.32 µM); against Trichophyton rubrum [7] it was 0.8 µg/mL (≈ 2.32 µM); against Candida albicans [9], 12.5 µg/mL (≈ 36.2 µM); in the assay on Trichophyton benhamiae [17] it was 0.4 µg/mL (≈ 1.16 µM).

In the case of `C=C(c1ccccc1OCc1cccc(Cl)c1)n1ccnc1` [CROCONAZOLE], the minimal inhibitory concentration (MIC) with Candida albicans [5] came to 6.3 µg/mL (≈ 20.3 µM); against Trichophyton rubrum [6] it was 0.4 µg/mL (≈ 1.29 µM); against Candida albicans [2] it was 3.1 µg/mL (≈ 9.97 µM); in the assay with Trichophyton rubrum [7], 0.4 µg/mL (≈ 1.29 µM); in the assay on Trichophyton benhamiae [8], 0.1 µg/mL (≈ 0.322 µM); in the assay with Candida albicans [9], 12.5 µg/mL (≈ 40.2 µM). For the same compound, the MIC against Trichophyton benhamiae [10] came out at 0.8 µg/mL (≈ 2.57 µM); in the assay with Trichophyton benhamiae [11] it was 0.8 µg/mL (≈ 2.57 µM); with Aspergillus fumigatus [4], 3.1 µg/mL (≈ 9.97 µM).

By MIC is commonly meant the smallest concentration in the dilution series that meets the test's criterion for growth inhibition. Higher therefore signals a need for much substance.
